The EternaBench riboswitch data

Test system: MS2 coat protein
Assay: apparent Kd, MS2 coat protein; higher = weaker binding; RNA-MaP array; FMN 200 µM where present
Method in brief: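 Stalled E. coli RNA polymerase transcribed each design on Illumina sequencing-chip clusters. The clusters were titrated with SNAP-549-labelled MS2 coat protein, starting at 0.7 or 1.5 nM and doubling up to 3 µM, first without ligand and then with constant ligand, in 100 mM Tris-HCl pH 7.5, 80 mM KCl, 4 mM MgCl2, BSA, DTT, yeast tRNA and Tween-20. Green signal was normalised to red-channel RNA signal and to the control-cluster median Fmax. The apparent Kd is the median of filtered binding-curve fits made for each cluster.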

[1] = designed as: OFF switch for flavin mononucleotide, no ligand
[2] = ligand present: flavin mononucleotide, designed as: OFF switch for flavin mononucleotide
[3] = designed as: ON switch for flavin mononucleotide, no ligand
[4] = ligand present: flavin mononucleotide, designed as: ON switch for flavin mononucleotide

Sequence	apparent Kd [1]	apparent Kd [2]	apparent Kd [3]	apparent Kd [4]
AAUGGCCAAGGAUAUGAGACCUAAAACAUGAGGAUCACCCAUGUGGACUCAGCCGCGUGGUCAGAAGGUGGAACCA	13.8 nM	14.8 nM	–	–
GGUCGUCACAUGAACAUGAGGAUCACCCAUGUAAAUUCUCAUGAGGAUAUGGAUCCUAAUUGGAUCCAGAAGGCGUGGACGACC	–	–	953 nM	457 nM
UGUUGUAUUACAGGAUAUCUAUUAUUUUGAUUUAGAGAAGGGUAUUCACAUGAGGAUCACCCAUGUAUAUACGAGGAAGUUGUG	–	–	47.7 nM	47.9 nM
GAUCAACAUGAGGAUCACCCAUGUGAGGAUAUGAUACUAUGUACUUCGGUACAUAGUAUCAGAAGGCAUUAGGA	51.8 nM	39.6 nM	–	–
CGAUAUAUGAAGGGCGAAAGCCCACAUGAGGAUCACCCAUGUAGAAGGCGGGCCGCAACGCGGCCCGAGGAUAUAUAGUAUACA	8.05 nM	8.84 nM	–	–
GCACGAGACUAAGGAUAUGGUGUAUCUACAUGAAACAUGAGGAUCACCCAUGUAGUAAGUAUGAUUCAGAAGGUAGAGACGUGC	–	–	49.7 nM	23 nM
GACUCGCGCACAGGAUAUCCACGGAGCGGACGCGGAGAAGGGUGACAUGAGGAUCACCCAUGUACGUGAGUCUAGAUCACUUCC	–	–	76.8 nM	22.5 nM
UGUUGUUUAGGAUAUACAUGAGGAUCACCCAUGUGACAAAAAUAUUUUACAAAACCAUGUAGAAGGAAAUGGCA	22.3 nM	48.2 nM	–	–
UCAUUUCAGUAAGGAUAUUUAUUCAUGACGAUACAUGAGGAUCACCCAUGUAAAGAAGGUACUAAUACAAAUAAUGCAUUGUUC	11.9 nM	10.1 nM	–	–
UUGUUUAGAAAUUAACAUGAGGAUCACCCAUGUAUUGGAUCAGAGGAUAUGCAUGUUUGAUUGUAGCAGAAGGCUGAUUGUUGA	–	–	50.6 nM	45.1 nM
AGCUGGUGACAGCAUCCAUCAAAACAUGAGGAUCACCCAUGUAGAAGGCUGUACGGUUACCGUACAGAGGAUAUACAAUGAUGC	13.8 nM	31.8 nM	–	–
ACAUAAAUUCGAGGAUAUCGGUGAUUUAAUUUACGAGAAGGCGAUAAAAGUUAUAAACUUAUAGACAUGAGGAUCACCCAUGUA	–	–	34.9 nM	33.1 nM
ACAUGAGGAUCACCCAUGUUAAACGAGGAUAUUUGACUGCACAUGAGGUUCGCCCAUGUCCUGCCGAAGAAGGUGUGAAUAAUU	–	–	17.6 nM	13.5 nM
ACAUGAGGAUCACCCAUGUUAUCCGGGACUUCAAUUGUUUCUAGAAGGCUGUCUGCUUGUUAGUCAGAGGAUAUAGAAUCAAAU	11.4 nM	11 nM	–	–
AGAACAUGAGGAUCACCCAUGUAAAGAUCGGUCAAUAAGGGUGAGGAUAUGCUUAAAAUAAGGUAGCAGAAGGUACUUGGUGCA	–	–	91.2 nM	245 nM
GGUGCGUAUGUGAGGAUAUGCUGGUCCUUGGAUCGGCAGAAGGCACAUGAGGAUCACCCAUGUGGUGUCGUUCC	120 nM	55.4 nM	–	–
AAGAAGUGAGGAUAUGCUGCUCGUCACUUGCGUGAUGAGUAGCAGAAGGCACAUGAGGAUCACCCAUGUAAAGA	44 nM	53 nM	–	–
AGCUACGUUUCGUAGCAGUGUCAUCGAGAAGGCUCAUAAACAUGAGGAUCACCCAUGUAAACAUGGGAGGAUAUCGAUGAUACA	–	–	39.6 nM	6.5 nM
UCAUGAUAUGUAGGAUAUCACUUUAAUUGAUUAAUAUAUGAAUAUAGAAUUUGAGAAGGACAUUUACAUGAGGAUCACCCAUGU	12.9 nM	9.67 nM	–	–
GCAUCCAAAGUGAGGAUAUACCUCUGGAUACAUAGGUAGAAGGCACAUGAGGAUCACCCAUGUUCCUAGGAUGC	31.6 nM	43.1 nM	–	–
GAGUACUUAGGAUAUACAUGAGGAUCACCCAUGUCUAGGCGGCGCUGGGUCCCUCGCAGUAGAAGGAAGCGCUG	24.6 nM	42.3 nM	–	–
AGCAUGCUAGGAUAUACGAAACAUUAGGGUUCGUCGUAUGAACAUGAGGAUCACCCAUGUAGAAGGAGCGUGCA	18 nM	36.2 nM	–	–
GACAUACAUGAGGAUCACCCAUGUUCAAGCGGACAAGGAUAUGUGUGGAAACCAUACUAUACAGAAGGUGUCUGUC	–	–	25.9 nM	17.1 nM
GGAAAGUGAGGAUAUGGUAAAGUAAGUAUGUAGUAAGUAAUCCAGAAGGCACAUGAGGAUCACCCAUGUAAAUG	28.1 nM	35.7 nM	–	–
